Data reported in ChEMBL document CHEMBL1255317, “Attenuated vancomycin bactericidal activity against Staphylococcus aureus hemB mutants expressing the small-colony-variant phenotype” (2008).

Tests used:
[1] = tested on: Staphylococcus aureus; experiment: Antimicrobial activity against methicillin resistant Staphylococcus aureus Newman assessed as bacterial killing by time kill study; assay type: functional, organism-based
[2] = tested on: Staphylococcus aureus; experiment: Antimicrobial activity against methicillin resistant Staphylococcus aureus Ia48 containing hemB mutation (hemB::ermB) expressing small-colony-variant phenotype assessed as bacterial killing at 64 times MIC after 24 hrs by time kill study; assay type: functional
Outline: (§1)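 Time-kill in Ca/Mg-supplemented BHI. A 0.5 McFarland saline suspension was diluted to about 10^7 CFU/ml with vancomycin in 10-ml cultures, shaken at 35°C. Counts at 0, 1, 2, 4, 6 and 24 h by spiral plating on BHI agar, incubated 24 h at 35°C (48 h for Ia48 and III33). Drug-free growth controls were run. Value is the 24-h log10 CFU/ml change from baseline; runs were duplicate to quadruplicate.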

[3] = tested on: Staphylococcus aureus; experiment: Antimicrobial activity against methicillin resistant Staphylococcus aureus III33 containing hemB mutation (hemB::ermB) expressing small-colony-variant phenotype assessed as bacterial killing at 64 times MIC after 24 hrs by time kill study; assay type: functional; outline: as §1
[4] = tested on: Staphylococcus aureus; experiment: Antimicrobial activity against methicillin resistant Staphylococcus aureus COL assessed as bacterial killing at 64 times MIC after 24 hrs by time kill study relative to baseline; assay type: functional; outline: as §1
[5] = tested on: Staphylococcus aureus; experiment: Antimicrobial activity against methicillin resistant Staphylococcus aureus COL assessed as bacterial killing by time kill study; assay type: functional, organism-based
[6] = tested on: Staphylococcus aureus; experiment: Antimicrobial activity against methicillin resistant Staphylococcus aureus isolate A20780 I isolated from persistent bacterial infection patient assessed as bacterial killing at 64 times MIC after 24 hrs by time kill study; assay type: functional; outline: as §1
[7] = tested on: Staphylococcus aureus; experiment: Antimicrobial activity against methicillin resistant Staphylococcus aureus isolate A20780 II with hemin auxotrophism and expressing small-colony-variant phenotype isolated from persistent bacterial infection patient assessed as bacterial killing at 64 times MIC after 24 hrs by time kill study; assay type: functional; outline: as §1
[8] = tested on: Staphylococcus aureus; experiment: Antimicrobial activity against methicillin resistant Staphylococcus aureus Newman assessed as bacterial killing at 64 times MIC after 24 hrs by time kill study relative to baseline; assay type: functional; outline: as §1
[9] = tested on: Staphylococcus aureus; experiment: Antimicrobial activity against methicillin resistant Staphylococcus aureus isolate A20780 I isolated from persistent bacterial infection patient assessed as bacterial killing by time kill study; assay type: functional, organism-based

## CN[C@H](CC(C)C)C(=O)N[C@H]1C(=O)N[C@@H](CC(N)=O)C(=O)N[C@H]2C(=O)N[C@H]3C(=O)N[C@H](C(=O)N[C@H](C(=O)O)c4cc(O)cc(O)c4-c4cc3ccc4O)[C@H](O)c3ccc(c(Cl)c3)Oc3cc2cc(c3O[C@@H]2O[C@H](CO)[C@@H](O)[C@H](O)[C@H]2O[C@H]2C[C@](C)(N)[C@H](O)[C@H](C)O2)Oc2ccc(cc2Cl)[C@H]1O [VANCOMYCIN]
[1]
  Activity: Dose-dependent effect
[2]
  log10CFU/ml: 1.4
[3]
  log10CFU/ml: 1.88
[4]
  log10CFU/ml: 3.99
[5]
  Activity: Dose-dependent effect
[6]
  log10CFU/ml: 2.39
[7]
  log10CFU/ml: 1.78
[8]
  log10CFU/ml: 4.81
[9]
  Activity: Dose-dependent effect
